Experimental data taken from ChEMBL document CHEMBL1131135, “Substituted 4-acylpyrazoles and 4-acylpyrazolones: synthesis and multidrug resistance-modulating activity” (J Med Chem, 1998).

Legend:
L5178Y = assay: Compound was tested for inhibition of rhodamine 123 efflux in mdr 1 transfectant L5178Y VMDRI C.06 mouse lymphoma cells; type: functional, cell-based
Method in brief: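 Cells at 1 × 10⁶/mL in RPMI1640 preloaded with rhodamine 123 (final 0.2 μg/mL, 0.53 μmol/L) for 15 min at 37 °C, then resuspended in 37 °C medium with modulator (eight concentrations, 1:2.5 serial dilution, 3 nM–500 μM). Aliquots taken at 0, 30, 60, 90, 120 s into ice-cold verapamil stop solution. Read by flow cytometry, 5000 events. Vmax/Km from exponential fit, parental-line diffusion subtracted. EC50 from dose–response, mean of ≥5 experiments.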

[1] = biological target: ATP-dependent translocase ABCB1 (Homo sapiens, UniProt P08183); assay: Compound was tested for inhibition of daunomycin efflux in the resistant human T-lymphoblast cell line CEM vcr1000.; type: functional, cell-based, CCRF-CEM
Sequence of ATP-dependent translocase ABCB1 (P08183 whole entry): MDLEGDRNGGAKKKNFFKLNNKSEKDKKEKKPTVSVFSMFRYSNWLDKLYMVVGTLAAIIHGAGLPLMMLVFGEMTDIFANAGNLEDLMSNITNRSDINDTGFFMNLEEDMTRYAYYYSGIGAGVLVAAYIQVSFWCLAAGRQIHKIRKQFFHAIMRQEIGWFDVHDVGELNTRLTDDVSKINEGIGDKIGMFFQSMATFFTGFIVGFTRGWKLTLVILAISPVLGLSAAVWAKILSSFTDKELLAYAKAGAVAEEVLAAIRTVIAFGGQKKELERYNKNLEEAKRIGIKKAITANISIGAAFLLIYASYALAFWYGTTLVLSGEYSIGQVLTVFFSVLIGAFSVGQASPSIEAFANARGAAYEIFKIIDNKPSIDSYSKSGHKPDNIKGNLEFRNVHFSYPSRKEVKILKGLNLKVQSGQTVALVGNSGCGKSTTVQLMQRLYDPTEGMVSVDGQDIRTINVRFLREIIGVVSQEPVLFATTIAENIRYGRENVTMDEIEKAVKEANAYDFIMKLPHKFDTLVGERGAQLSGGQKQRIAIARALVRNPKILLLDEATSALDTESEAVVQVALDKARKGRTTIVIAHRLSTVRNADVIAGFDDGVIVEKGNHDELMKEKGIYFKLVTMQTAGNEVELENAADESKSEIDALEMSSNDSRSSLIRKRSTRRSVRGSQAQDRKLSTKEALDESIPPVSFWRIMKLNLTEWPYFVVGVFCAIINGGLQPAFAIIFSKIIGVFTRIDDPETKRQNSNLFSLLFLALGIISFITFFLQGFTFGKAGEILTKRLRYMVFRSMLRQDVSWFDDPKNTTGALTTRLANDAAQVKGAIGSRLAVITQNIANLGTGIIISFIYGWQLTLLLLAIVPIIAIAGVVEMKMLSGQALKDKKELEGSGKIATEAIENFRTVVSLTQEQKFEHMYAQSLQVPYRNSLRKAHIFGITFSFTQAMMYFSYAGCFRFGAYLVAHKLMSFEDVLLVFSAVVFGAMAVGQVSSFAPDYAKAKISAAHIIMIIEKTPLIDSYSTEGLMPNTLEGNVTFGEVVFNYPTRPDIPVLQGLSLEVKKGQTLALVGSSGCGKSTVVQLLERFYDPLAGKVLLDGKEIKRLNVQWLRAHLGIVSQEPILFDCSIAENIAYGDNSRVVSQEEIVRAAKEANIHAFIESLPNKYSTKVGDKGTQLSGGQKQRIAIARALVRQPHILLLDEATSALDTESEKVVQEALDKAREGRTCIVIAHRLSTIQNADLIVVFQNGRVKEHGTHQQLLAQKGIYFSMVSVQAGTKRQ

EC50 (L5178Y) [µM]	EC50 [1] [µM]	SMILES
2.22	1.06	Cc1nn(-c2ccccc2)c(OCC(O)CN(C(C)C)C(C)C)c1C(=O)c1ccccc1 (centres undefined)
94.7	72.4	Cc1c(C(=O)c2cccs2)c(=O)n(-c2ccccc2)n1CC(O)CNC(C)(C)C (centres undefined)
64.5	28.2	CCCNCC(O)Cn1c(C)c(C(=O)c2ccccc2)c(=O)n1-c1ccccc1 (centres undefined)
4.02	2.69	CCCCNCC(O)Cn1c(C)c(C(=O)CCc2ccccc2)c(=O)n1-c1ccccc1 (centres undefined)
	24.1	Cc1c(C(=O)c2ccccc2)c(=O)n(C)n1CC(O)CN(C(C)C)C(C)C (centres undefined)
	273	CCC/N=C(\c1ccccc1)c1c(C)[nH]n(C)c1=O
226	83.2	Cc1c(C(=O)c2ccccc2)c(=O)n(-c2ccccc2)n1CC(O)CNC(C)C (centres undefined)
2.43	0.89	Cc1ccccc1N1CCN(CC(O)Cn2c(C)c(C(=O)c3ccccc3)c(=O)n2-c2ccccc2)CC1 (centres undefined)
	11	CCCNc1c(C(=O)c2ccccc2)c(C)nn1-c1ccccc1
	0.21	Cc1ccccc1N1CCN(CC(O)Cn2c(C)c(C(=O)CCc3ccccc3)c(=O)n2-c2ccccc2)CC1 (centres undefined)
34.2	11.8	Cc1c(C(=O)CCc2ccccc2)c(=O)n(-c2ccccc2)n1CC(O)CNC(C)C (centres undefined)
15.2	6.31	CCCNCC(O)Cn1c(C)c(C(=O)CCc2ccccc2)c(=O)n1-c1ccccc1 (centres undefined)
17.8	7.76	Cc1c(C(=O)CCc2ccccc2)c(=O)n(-c2ccccc2)n1CC(O)CNC(C)(C)C (centres undefined)
	3.79	CCC/N=C(\CCc1ccccc1)c1c(C)[nH]n(-c2ccccc2)c1=O
	1.21	Cc1nn(C)c(OCC(O)CN(C(C)C)C(C)C)c1C(=O)c1ccccc1 (centres undefined)
648	123	Cc1c(C(=O)c2cccs2)c(=O)n(-c2ccccc2)n1CC(O)CNC(C)C (centres undefined)
168	81.3	Cc1c(C(=O)c2ccccc2)c(=O)n(-c2ccccc2)n1CC(O)CNC(C)(C)C (centres undefined)
	0.68	CC1=NN(c2ccccc2)C(=O)/C1=C(/c1ccccc1)N1CCN(c2ccccc2C)CC1
21.9	12.6	Cc1c(C(=O)c2ccccc2)c(=O)n(-c2ccccc2)n1CC(O)CN(C(C)C)C(C)C (centres undefined)
	8.38	CCCNc1c(C(=O)CCc2ccccc2)c(C)nn1-c1ccccc1
174	72.4	CCCNCC(O)Cn1c(C)c(C(=O)c2cccs2)c(=O)n1-c1ccccc1 (centres undefined)
